Data set [1] concerns the target Beta-2 adrenergic receptor (Homo sapiens, UniProt P07550). Description: Binding affinity against human Beta-2 adrenergic receptor expressed in CHO cells using [125I]iodocyanopindolol. The data set is classed as cell-based.
The target of data set [2] is T1, Beta-3 adrenergic receptor (Homo sapiens, UniProt P13945). Description: Stimulated increase in cAMP in CHO cells expressing human beta-3 receptor. The data set is classed as functional, cell-based.
Target sequence in this assay (P13945 whole entry): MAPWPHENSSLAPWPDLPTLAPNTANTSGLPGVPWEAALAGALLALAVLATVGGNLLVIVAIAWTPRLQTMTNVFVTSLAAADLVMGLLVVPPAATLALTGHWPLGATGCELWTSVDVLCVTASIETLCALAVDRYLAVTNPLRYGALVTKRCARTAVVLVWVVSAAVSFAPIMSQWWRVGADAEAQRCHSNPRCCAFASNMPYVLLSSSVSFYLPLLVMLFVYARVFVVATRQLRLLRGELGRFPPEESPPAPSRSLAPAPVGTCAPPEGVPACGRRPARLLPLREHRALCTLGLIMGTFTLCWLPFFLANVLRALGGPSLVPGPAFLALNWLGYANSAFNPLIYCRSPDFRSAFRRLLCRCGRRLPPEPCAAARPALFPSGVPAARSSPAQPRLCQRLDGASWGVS
For data set [3], the target named is Beta-1 adrenergic receptor (Homo sapiens, UniProt P08588). Description: Binding affinity (measured using [125I]iodocyanopindolol) against human Beta-1 adrenergic receptor expressed in CHO cells. The data set is classed as cell-based. A digest of the protocol: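 Membranes from CHO cells expressing cloned human β1 receptor; competition binding against 125I-iodocyanopindolol.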

Data set [4] concerns the target T1, Beta-3 adrenergic receptor. Description: Percent increase in adenylyl cyclase activation in CHO cells expressing human beta-3 adrenergic receptor. The data set is classed as functional, cell-based. The procedure, abridged: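 Functional adenylyl cyclase stimulation via the β3 receptor. Activation expressed as percent of the maximal stimulation produced by isoproterenol.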
Target sequence in this assay (P13945 whole entry, looked up): as the sequence (P13945 whole entry) above

Data set [5] in a line: Bioavailability after peroral administration in dogs. Format: ADME, organism-based, Canis lupus familiaris. Conditions: dog, in vivo, po. The procedure, abridged:
(§1)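 Beagle dogs dosed orally at 10 mg/kg (solution in 0.5% methylcellulose/0.02% sodium lauryl sulfate with 2 equiv HCl) and iv at 3 mg/kg (PEG400/ethanol/normal saline 60:20:20 v/v/v). Blood taken predose and at 5 (iv only), 15, 30 min, 1, 2, 6, 8, 24 h. Plasma drug measured by LC/MS/MS.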

The nature of data set [6]: Half life period was determined. The data set is classed as ADME, organism-based, Canis lupus familiaris. Conditions: dog, in vivo. A digest of the protocol: as §1
The nature of data set [7]: Oral bioavailability in dog. To be noted: in vivo. Format: ADME, organism-based, Canis lupus familiaris. The procedure, abridged: as §1

This is an account of results in ChEMBL document CHEMBL1133294, “Potent, selective 3-pyridylethanolamine beta3 adrenergic receptor agonists possessing a thiazole benzenesulfonamide pharmacophore” (Bioorg Med Chem Lett, 2000).

Molecules are shown by their SMILES.

Sequence of Beta-2 adrenergic receptor (P07550 whole entry): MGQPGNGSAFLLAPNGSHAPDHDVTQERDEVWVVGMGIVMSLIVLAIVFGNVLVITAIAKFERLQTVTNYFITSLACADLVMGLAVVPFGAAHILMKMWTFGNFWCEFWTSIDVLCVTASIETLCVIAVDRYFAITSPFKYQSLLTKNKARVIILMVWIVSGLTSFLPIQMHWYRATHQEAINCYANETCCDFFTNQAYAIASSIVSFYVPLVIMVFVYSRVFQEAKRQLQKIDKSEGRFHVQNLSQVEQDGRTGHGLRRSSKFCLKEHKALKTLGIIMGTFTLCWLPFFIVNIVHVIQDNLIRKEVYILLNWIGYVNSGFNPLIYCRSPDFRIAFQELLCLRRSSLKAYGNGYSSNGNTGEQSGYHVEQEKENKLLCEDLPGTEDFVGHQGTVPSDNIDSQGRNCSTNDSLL
Sequence of Beta-1 adrenergic receptor (P08588 whole entry): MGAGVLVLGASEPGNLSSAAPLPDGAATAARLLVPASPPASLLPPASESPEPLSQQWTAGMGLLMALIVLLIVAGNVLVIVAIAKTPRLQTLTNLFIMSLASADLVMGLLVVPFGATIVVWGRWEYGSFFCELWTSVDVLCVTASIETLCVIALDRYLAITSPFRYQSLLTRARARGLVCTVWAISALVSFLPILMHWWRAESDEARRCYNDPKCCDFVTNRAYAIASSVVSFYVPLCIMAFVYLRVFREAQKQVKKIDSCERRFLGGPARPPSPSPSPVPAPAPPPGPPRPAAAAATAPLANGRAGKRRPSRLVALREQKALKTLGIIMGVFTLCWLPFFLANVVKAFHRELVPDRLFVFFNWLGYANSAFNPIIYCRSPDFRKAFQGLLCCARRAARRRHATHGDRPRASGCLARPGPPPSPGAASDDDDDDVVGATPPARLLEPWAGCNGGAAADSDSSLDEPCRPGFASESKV

`CCCCCCc1ccc(-c2csc(-c3ccc(S(=O)(=O)Nc4ccc(CCNC[C@H](O)c5cccnc5)cc4)cc3)n2)cc1`: the IC50 (commonly the midpoint of a concentration-inhibition curve) in data set [1] stood at 90 µM; in data set [3], 52 µM. Besides, in data set [2], the EC50 (in general, the concentration that produces a half-maximal response) worked out at 0.0012 µM. The Max stimulation in data set [4] came out at 84%.
With `O=S(=O)(Nc1ccc(CCNC[C@H](O)c2cccnc2)cc1)c1ccc(-c2nc(-c3ccc(F)cc3)cs2)cc1`, the IC50 is 1.9 µM in data set [1] and 1.5 µM in data set [3]. The molecule further displayed an EC50 in data set [2] of 0.0095 µM. Also, the Max stimulation in data set [4] turned out to be 81%.
With `CC(=O)NCCCCCc1csc(-c2ccc(S(=O)(=O)Nc3ccc(CCNC[C@H](O)c4cccnc4)cc3)cc2)n1`, the IC50 in data set [1] worked out at 16 µM; in data set [3] it was 50 µM. In data set [2], this molecule showed an EC50 of 0.05 µM. Also, the Max stimulation in data set [4] came out at 82%.
Take `CCCCCCCCc1csc(Cc2ccc(S(=O)(=O)Nc3ccc(CCNC[C@H](O)c4cccnc4)cc3)cc2)n1`: the values for the IC50 in data set [1] and in data set [3] were 1 µM and 0.85 µM, respectively. Also, a half-maximal response in data set [2] (EC50) required 0.0098 µM. The same molecule gave a Max stimulation in data set [4] of 79%.
On to `O=S(=O)(Nc1ccc(CCNC[C@H](O)c2cccnc2)cc1)c1ccc(-c2nc(-c3cc4ccccc4o3)cs2)cc1`, for which the IC50 is 49 µM in data set [1] and 90 µM in data set [3]. In data set [2], this molecule came in with an EC50 of 0.0091 µM. In addition, the Max stimulation in data set [4] turned out to be 91%.
As for `O=S(=O)(Nc1ccc(CCNC[C@H](O)c2cccnc2)cc1)c1ccc(-c2nc(-c3ccc(F)c(F)c3)cs2)cc1`, the bioavailability – broadly, the share of a dose that reaches the circulation, judged against a reference dose that is usually intravenous – in data set [5] is 36%. The molecule further came in with a Max stimulation in data set [4] of 92%.
As to `CCCCCCc1csc(-c2ccc(S(=O)(=O)Nc3ccc(CCNC[C@H](O)c4cccnc4)cc3)cc2)n1`, the figures for the IC50 in data set [1] and in data set [3] were 0.62 µM and 40 µM, respectively. Moreover, in data set [2], a half-maximal effect (EC50) was put at 0.051 µM. This molecule gave a Max stimulation in data set [4] of 69%.
Take `O=S(=O)(Nc1ccc(CCNC[C@H](O)c2cccnc2)cc1)c1ccc(-c2nc(Cc3ccc(F)cc3)cs2)cc1`: the IC50 in data set [1] came out at 2.5 µM; in data set [3] it was 3 µM. For the same molecule, in data set [2], the response was half-maximal at 0.0062 µM (EC50). Besides, the Max stimulation in data set [4] was 57%.
For the molecule `O=c1n(CCCC2CCCC2)nnn1-c1ccc(S(=O)(=O)Nc2ccc(CCNC[C@H](O)c3cccnc3)cc2)cc1`, the half-life (commonly the time in which the quantity being followed falls by half) in data set [6] is 3.6 h.
For `O=S(=O)(Nc1ccc(CCNC[C@H](O)c2cccnc2)cc1)c1ccc(-c2nc(-c3c[nH]c4ccccc34)cs2)cc1`, the IC50 came to 50 µM in data set [1] and 30 µM in data set [3]. Moreover, in data set [2], a half-maximal effect (EC50) was put at 0.0049 µM. This molecule also yielded a Max stimulation in data set [4] of 100%.
For `O=S(=O)(Nc1ccc(CCNC[C@H](O)c2cccnc2)cc1)c1ccc(-c2nc(-c3ccc(O)cc3)cs2)cc1`, in that order: 5.7 µM, 1.1 µM, 0.045 µM and 58%.
Take `O=S(=O)(Nc1ccc(CCNC[C@H](O)c2cccnc2)cc1)c1ccc(-c2nc(-c3ccc4ncccc4c3)cs2)cc1`: the IC50 in data set [1] was found to be 8 µM; in data set [3] it was 6 µM. Moreover, in data set [2], the EC50 worked out at 0.0027 µM. In data set [4], this molecule had a Max stimulation of 97%.
With `O=S(=O)(Nc1ccc(CCNC[C@H](O)c2cccnc2)cc1)c1ccc(Cc2nc(Cc3ccc4ccccc4c3)cs2)cc1`, the IC50 in data set [1] is 2 µM; in data set [3], 2.5 µM. Also, the EC50 in data set [2] came to 0.012 µM. In data set [4], the Max stimulation is 83%.
In data set [7], `CCCCCCCCc1csc(N2CCc3cc(S(=O)(=O)Nc4ccc(CCNC[C@H](O)c5cccnc5)cc4)ccc32)n1` gave a bioavailability of 13%.
`CC(C)(C)c1ccc(-c2csc(-c3ccc(S(=O)(=O)Nc4ccc(CCNC[C@H](O)c5cccnc5)cc4)cc3)n2)cc1`: the IC50 in data set [1] came out at 2 µM; in data set [3] it was 1.6 µM. Further, in data set [2], the EC50 was found to be 0.0024 µM. Further, the Max stimulation in data set [4] was determined as 100%.
Regarding `O=S(=O)(Nc1ccc(CCNC[C@H](O)c2cccnc2)cc1)c1ccc(-c2nc(-c3cc4ccccc4s3)cs2)cc1`, the IC50 in data set [1] is 93 µM; in data set [3], 100 µM. In data set [2], this molecule displayed an EC50 of 0.0058 µM. This molecule registered a Max stimulation in data set [4] of 94%.
The corresponding values for `O=S(=O)(Nc1ccc(CCNC[C@H](O)c2cccnc2)cc1)c1ccc(-c2nc(-c3cnc4ccccc4c3)cs2)cc1` are 47 µM, 19 µM, 0.0073 µM and 79%.
On to `O=S(=O)(Nc1ccc(CCNC[C@H](O)c2cccnc2)cc1)c1ccc(-c2nc(-c3cccnc3)cs2)cc1`, for which the IC50 in data set [1] turned out to be 3 µM; in data set [3], 7 µM. In data set [2], this molecule came in with an EC50 of 0.04 µM. This molecule also yielded a Max stimulation in data set [4] of 69%.
For `CCCCCCCCc1csc(-c2ccc(S(=O)(=O)Nc3ccc(CCNC[C@H](O)c4cccnc4)cc3)cc2)n1`, the IC50 in data set [1] amounted to 3 µM; in data set [3] it was 3.7 µM. For the same molecule, in data set [2], the EC50 is 0.01 µM. For the same molecule, the Max stimulation in data set [4] came out at 84%.
As for `O=S(=O)(Nc1ccc(CCNC[C@H](O)c2cccnc2)cc1)c1ccc(-c2nc(-c3ccccn3)cs2)cc1`, the IC50 in data set [1] is 4 µM; in data set [3] it was 6.5 µM. Besides, in data set [2], the EC50 turned out to be 0.022 µM. Also, in data set [4], the Max stimulation stood at 100%.
As to `O=S(=O)(Nc1ccc(CCNC[C@H](O)c2cccnc2)cc1)c1ccc(-c2nc(CCCC3CCCC3)cs2)cc1`, the IC50 came to 3 µM in data set [1] and 7 µM in data set [3]. The molecule further had an EC50 in data set [2] of 0.026 µM. The molecule also showed a Max stimulation in data set [4] of 95%.
Consider `O=S(=O)(Nc1ccc(CCNC[C@H](O)c2cccnc2)cc1)c1ccc(-c2nc(-c3ccc4ccccc4c3)cs2)cc1`, for which the IC50 was 6.3 µM in data set [1] and 13 µM in data set [3]. The molecule further returned an EC50 in data set [2] of 0.002 µM. Moreover, in data set [4], the Max stimulation was 100%.
The corresponding values for `CC(=O)Nc1ccc(-c2csc(-c3ccc(S(=O)(=O)Nc4ccc(CCNC[C@H](O)c5cccnc5)cc4)cc3)n2)cc1` are 2.1 µM, 0.96 µM, 0.045 µM and 82%.
For `O=S(=O)(Nc1ccc(CCNC[C@H](O)c2cccnc2)cc1)c1ccc(-c2nc(Cc3ccc4ccccc4c3)cs2)cc1`, in that order: 2.3 µM, 3.3 µM, 0.005 µM and 75%.
Regarding `O=S(=O)(Nc1ccc(CCNC[C@H](O)c2cccnc2)cc1)c1ccc(-c2nc(CCc3ccccc3)cs2)cc1`, the IC50 in data set [1] stood at 0.91 µM; in data set [3], 9 µM. The EC50 in data set [2] was 0.033 µM. For the same molecule, the Max stimulation in data set [4] turned out to be 70%.
